The source made the active and inactive calls.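 How the source made its calls: active means IC50 at or below 10 µM; inactive means IC50 above 10 µM.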
Each compound was assayed on CHO-S GAL4-VP16 UAS luciferase reporter, luminescence (assay: GAL4-VP16 UAS luciferase reporter inhibitors, late-stage follow-up, counter-screen for NR2E3 agonist project, luminescence, CHO-S cells (AID 651846)).
In short: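 Test system: CHO-S cells transiently co-transfected with GAL4 DBD–VP16 fusion plus UAS pGL4.31 luciferase | Timing: 24 h compound treatment, 37 °C | Technique: Luciferase luminescence with One-Glo reagent, 10 min at room temperature | Read-out: % inhibition of luciferase signal | Replicates: Triplicates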
NC(=O)c1nn(-c2ccccc2)nc1NC(=O)CSc1nnnn1-c1ccc(Cl)cc1 was tested, and the IC50 was > 39.8 µM (inactive). With COc1ccc(S(=O)(=O)N2CCCCC2)cc1NC(=S)Nc1cccc(Cl)c1C the IC50 was > 39.8 µM (inactive). In the case of Cc1cnc(NC(=O)CCCc2nc3ccccc3s2)s1, the IC50 is reported as > 39.8 µM (inactive). COc1ccc(OC)c(NC(=O)CSc2nnnn2-c2ccc3c(c2)OCO3)c1 was tested, and the IC50 was > 39.8 µM (inactive). For COc1cc2nc(CN3CC=C(c4ccccc4)CC3)[nH]c(=O)c2cc1OC, the IC50 was > 39.8 µM (inactive). In the case of Cc1ccc(NC(=O)CSc2nnnn2-c2ccc3c(c2)OCO3)cc1C, the IC50 is reported as > 39.8 µM (inactive). In the case of Cc1cnc(NC(=O)Cc2ccc(Br)cc2)s1, the IC50 is reported as > 39.8 µM (inactive). For Cc1cccc(C(=O)N[C@H](C(=O)Nc2ncc(C)s2)C(C)C)c1, the IC50 was > 39.8 µM (inactive). O=C(CSc1nnnn1-c1ccc2c(c1)OCCO2)Nc1nc2c(s1)CCCC2 was tested, and the IC50 was > 39.8 µM (inactive). In the case of Cc1cnc(NC(=O)C2CC(=O)N(c3ccc4c(c3)OCCO4)C2)s1 (stereo unspecified), the IC50 is reported as > 39.8 µM (inactive). With Cc1cccc(OCCCC(=O)Nc2nc3ccccc3[nH]2)c1 the IC50 was > 39.8 µM (inactive). COc1cccc(NC(=O)CSc2nc3ncc(Br)cc3[nH]2)c1 was tested, and the IC50 was > 39.8 µM (inactive). COc1cccc(N2CCN(c3nc(-c4ccccc4C)cc(=O)[nH]3)CC2)c1 was tested, and the IC50 was > 39.8 µM (inactive). With Cc1ccc(CN2CC(C(=O)Nc3ncc(C)s3)CC2=O)cc1 (stereo unspecified) the IC50 was > 39.8 µM (inactive). For O=c1cc(N2CCN(c3cccc(Cl)c3)CC2)[nH]c(=O)n1C1CCCCC1, the IC50 was > 39.8 µM (inactive). Cc1onc(-c2ccccc2Cl)c1C(=O)Nc1nc2c(s1)CCCC2 was tested, and the IC50 was > 39.8 µM (inactive). O=c1c(Cl)c(N2CCN(c3ccc(F)cc3)CC2)cnn1C12CC3CC(CC(C3)C1)C2 was tested, and the IC50 was > 39.8 µM (inactive). In the case of COc1ccc(NC2c3ccccc3C(=O)N2Cc2ccccc2Cl)cc1OC (stereo unspecified), the IC50 is reported as > 39.8 µM (inactive). In the case of COc1ccc(S(=O)(=O)N2CCCCC2)cc1NC(=S)Nc1ccccc1, the IC50 is reported as > 39.8 µM (inactive). With Cc1ccc(-c2nc(NC(=O)CSc3nnnn3-c3ccccc3)ns2)cc1 the IC50 was > 39.8 µM (inactive). For O=C(O)CC1(CC(=O)Nc2cc(C(F)(F)F)cc(C(F)(F)F)c2)CCCCC1, the IC50 was 7.72 µM. O=C(Nc1cccc(NC(=O)c2c(F)cccc2F)n1)c1c(F)cccc1F was tested, and the IC50 was > 39.8 µM (inactive). With O=C(CSc1nnnn1-c1ccc(O)cc1)Nc1ccc(N2CCOCC2)c(Cl)c1 the IC50 was > 39.8 µM (inactive). Cc1cc(C)cc(NC(=O)CCc2nc3sc4c(c3c(=O)[nH]2)CCCC4)c1 was tested, and the IC50 was > 39.8 µM (inactive). In the case of Cc1ccnc(NC(=O)CSc2cc(=O)n(C)c3ccccc23)c1, the IC50 is reported as > 39.8 µM (inactive). For COc1ccc2c(CC(=O)Nc3ncc(C)s3)coc2c1, the IC50 was > 39.8 µM (inactive).

Reference: PubChem BioAssay AID651846 (The Scripps Research Institute Molecular Screening Center, 2012)
